ChEMBL document CHEMBL4842335, “Discovery of penipanoid C-inspired 2-(3,4,5-trimethoxybenzoyl)quinazolin-4(3H)-one derivatives as potential anticancer agents by inhibiting cell proliferation and inducing apoptosis in hepatocellular carcinoma cells” (Eur J Med Chem, 2021)
The source made the active and inactive calls. The rule behind the calls is not given here.

Legend:
[1] = target: Mitogen-activated protein kinase; ERK1/ERK2 (Homo sapiens) (UniProt P27361+P28482); experiment: Upregulation of ERK1/2 phosphorylation in human Bel-7402 cells incubated for 48 hrs by Western blot analysis
Bel-7402 [2] = experiment: Inhibition of colony formation in human Bel-7402 cells at 1.6 to 3.2 uM measured after 10 days by crystal violet staining based assay relative to control; assay type: functional, cell-based; conditions: dose 1.6-3.2 µM, time 10.0 day
Method in brief: (§1)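 1000 cells/well seeded, attached overnight in DMEM + 10% FBS, then grown 10 days at 37 °C, 5% CO₂ with 0, 0.2, 0.4, 0.8, 1.6 or 3.2 µM. Fixed in 4% paraformaldehyde 15 min, stained 0.1% crystal violet 30 min, colonies counted; formation rate relative to solvent control.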

[3] = target: T1, Serine/threonine-protein kinase AKT (Homo sapiens) (UniProt P31751+Q9Y243+P31749); experiment: Inhibition of Akt phosphorylation in human Bel-7402 cells incubated for 48 hrs by Western blot analysis; assay type: cell-based
Method in brief: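 Bel-7402 exposed for 48 h to 0, 1.6 or 3.2 µM; cell extracts on 12.5% SDS-PAGE, transferred to PVDF, probed overnight at 4 °C with AKT, p-AKT, ERK1/2, p-ERK1/2 antibodies (1:1000), HRP secondary 1 h, chemiluminescent detection. Band levels normalised to control = 1; SD, n = 3.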

[4] = Toxicity in BALB/c mouse xenografted with human HepG2 cells at 4 to 8 mg/kg, ip relative to control; assay type: organism-based; conditions: in vivo, dose 4-8 mg/kg
Method in brief: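 Female BALB/c nude mice (14–17 g) carrying s.c. HepG2 xenografts (100–200 mm³), 5 per group. Dosed i.p. daily for 20 days at 4 or 8 mg/kg in 15% N-methylpyrrolidone/25% Solutol HS-15/60% saline, with vehicle controls. Body weight tracked over the treatment.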

HepG2 [5] = experiment: Induction of cell cycle arrest in human HepG2 cells assessed as accumulation at S phase at 1.6 uM incubated for 48 hrs by flow cytometry (reference value: 28.23%); assay type: functional
Method in brief: (§2)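 HepG2 treated 48 h with 0, 0.8 or 1.6 µM (DMSO control); phase distribution by flow cytometry using a cell cycle and apoptosis kit; mean with SD, n = 3.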

HepG2 [6] = experiment: Induction of cell cycle arrest in human HepG2 cells assessed as accumulation at G2/M phase at 1.6 uM incubated for 48 hrs by flow cytometry (reference value: 24.89%); assay type: functional
Method in brief: as §2

HepG2 [7] = experiment: Inhibition of colony formation in human HepG2 cells at 1.6 to 3.2 uM measured after 10 days by crystal violet staining based assay relative to control; assay type: functional, cell-based; conditions: dose 1.6-3.2 µM, time 10.0 day
Method in brief: as §1

Bel-7402 [8] = experiment: Induction of cell cycle arrest in human Bel-7402 cells assessed as accumulation at G2/M phase at 1.6 uM incubated for 48 hrs by flow cytometry (reference value: 25.20%); assay type: functional
HepG2 [9] = experiment: Induction of apoptosis in human HepG2 cells assessed as increase in cleaved PARP level at 1.6 to 3.2 uM after 48 hrs by Western blot analysis; conditions: dose 1.6-3.2 µM
HepG2 [10] = experiment: Induction of apoptosis in human HepG2 cells assessed as dead cells at 1.6 uM incubated for 48 hrs by Annexin V and dead cell assay kit (reference value: 0.55%); assay type: functional
Method in brief: (§3)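 HepG2 cells were grown in DMEM and exposed to 0, 0.8, 1.6 or 3.2 µM test agent or DMSO vehicle for 48 h. Apoptosis was then read on a Muse cell analyzer using an Annexin V & Dead Cell kit, which separates live, early apoptotic, late apoptotic and dead populations. The figure legend gives n = 3 with SEM.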

HepG2 [11] = experiment: Induction of cell cycle arrest in human HepG2 cells assessed as accumulation at S phase at 0.8 uM incubated for 48 hrs by flow cytometry (reference value: 28.23%); assay type: functional
Method in brief: as §2

[12] = Selectivity index, ratio of IC50 for human LO2 cells to IC50 for human HepG2 cells; assay type: toxicity; conditions: LO2 cells versus HepG2 cells, read-out: Selectivity Index
HepG2 [13] = experiment: Induction of apoptosis in human HepG2 cells assessed as early apoptotic cells at 1.6 uM incubated for 48 hrs by Annexin V and dead cell assay kit (reference value: 4.55%); assay type: functional
Method in brief: as §3

HepG2 [14] = experiment: Induction of apoptosis in human HepG2 cells assessed as dead cells at 0.8 uM incubated for 48 hrs by Annexin V and dead cell assay kit (reference value: 0.55%); assay type: functional
Method in brief: as §3

HepG2 [15] = experiment: Induction of apoptosis in human HepG2 cells assessed as increase in cleaved Caspase 3 level at 1.6 to 3.2 uM after 48 hrs by Western blot analysis; conditions: dose 1.6-3.2 µM
HepG2 [16] = experiment: Induction of apoptosis in human HepG2 cells assessed as live cells at 1.6 uM incubated for 48 hrs by Annexin V and dead cell assay kit (reference value: 93.90%); assay type: functional
Method in brief: as §3

HepG2 [17] = experiment: Antitumor activity against human HepG2 cells xenografted in BALB/c mouse assessed as tumor growth inhibition at 4 mg/kg, ip relative to control; assay type: functional; conditions: read-out: TGI
Method in brief: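 Female BALB/c nude mice (14–17 g) given HepG2 s.c. (1×10⁶/mouse); at 100–200 mm³ tumours, randomised to 3 groups of 5. Daily i.p. dosing at 4 or 8 mg/kg for 20 days; vehicle 15% N-methylpyrrolidone/25% Solutol HS-15/60% saline. Caliper volume twice weekly, TV = width² × length/2; inhibition from volume change versus vehicle group.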

HepG2 [18] = experiment: Induction of reactive oxygen species generation in human HepG2 cells incubated for 48 hrs by DCFH-DA based fluorescent microscopy; assay type: functional, cell-based; conditions: dose 1.6-3.2 µM
Method in brief: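 HepG2 cultured 48 h with 0, 0.8, 1.6 or 3.2 µM, washed, loaded with […] DCFH-DA for 20 min at 37 °C in the dark; fluorescence viewed by microscopy.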

U-251 = experiment: Cytotoxicity against human U251 cells assessed as inhibition of proliferation incubated for 72 hrs by MTT assay; assay type: functional, cell-based; conditions: U-251, 72 h
Method in brief: (§4)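 Cells plated at 3×10³/well, grown overnight in DMEM + 10% FBS, then exposed to compounds (DMSO stocks; 0.1% DMSO negative control) for 72 h at 37 °C. MTT (5 mg/mL in PBS, added at 10%) for 4 h, formazan dissolved in DMSO, A570 read. Inhibition = (Ac−As)/(Ac−Ab)×100; IC50 by calculator; ≥3 independent repeats.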

L02 = experiment: Cytotoxicity against human L-O2 cells assessed as inhibition of proliferation incubated for 72 hrs by MTT assay; assay type: cell-based; conditions: L02, 72 h
[19] = target: T1, Serine/threonine-protein kinase AKT (Homo sapiens); experiment: Inhibition of Akt phosphorylation in human HepG2 cells incubated for 48 hrs by Western blot analysis; assay type: cell-based; conditions: dose 1.6-3.2 µM
Method in brief: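 HepG2 treated 48 h with 0, 1.6 or 3.2 µM; lysates run on 12.5% SDS-PAGE, PVDF transfer, primary antibodies (AKT, p-AKT, ERK1/2, p-ERK1/2; 1:1000) overnight at 4 °C, HRP secondaries 1 h, chemiluminescence. Phosphorylation quantified relative to untreated control set to 1; SD, n = 3.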

HepG2 [20] = experiment: Cytotoxicity against human HepG2 cells assessed as inhibition of proliferation incubated for 72 hrs by MTT assay; assay type: functional, cell-based; conditions: HepG2, 72 h
Method in brief: as §4

T1 sequence (P31749 whole entry, looked up): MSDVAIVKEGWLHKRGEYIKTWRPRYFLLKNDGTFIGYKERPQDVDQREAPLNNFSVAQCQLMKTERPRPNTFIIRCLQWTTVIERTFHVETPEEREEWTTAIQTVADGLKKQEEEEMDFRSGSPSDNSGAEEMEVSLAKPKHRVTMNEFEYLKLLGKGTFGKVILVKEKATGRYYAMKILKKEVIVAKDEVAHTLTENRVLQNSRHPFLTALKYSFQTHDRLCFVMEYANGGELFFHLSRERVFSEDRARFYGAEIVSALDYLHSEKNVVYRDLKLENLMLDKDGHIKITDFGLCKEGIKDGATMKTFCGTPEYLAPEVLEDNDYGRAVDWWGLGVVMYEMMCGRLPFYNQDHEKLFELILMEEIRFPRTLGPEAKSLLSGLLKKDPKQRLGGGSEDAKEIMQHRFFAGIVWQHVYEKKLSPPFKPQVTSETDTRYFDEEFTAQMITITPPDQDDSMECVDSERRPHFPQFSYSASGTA
T1 sequence (P31751 whole entry, looked up): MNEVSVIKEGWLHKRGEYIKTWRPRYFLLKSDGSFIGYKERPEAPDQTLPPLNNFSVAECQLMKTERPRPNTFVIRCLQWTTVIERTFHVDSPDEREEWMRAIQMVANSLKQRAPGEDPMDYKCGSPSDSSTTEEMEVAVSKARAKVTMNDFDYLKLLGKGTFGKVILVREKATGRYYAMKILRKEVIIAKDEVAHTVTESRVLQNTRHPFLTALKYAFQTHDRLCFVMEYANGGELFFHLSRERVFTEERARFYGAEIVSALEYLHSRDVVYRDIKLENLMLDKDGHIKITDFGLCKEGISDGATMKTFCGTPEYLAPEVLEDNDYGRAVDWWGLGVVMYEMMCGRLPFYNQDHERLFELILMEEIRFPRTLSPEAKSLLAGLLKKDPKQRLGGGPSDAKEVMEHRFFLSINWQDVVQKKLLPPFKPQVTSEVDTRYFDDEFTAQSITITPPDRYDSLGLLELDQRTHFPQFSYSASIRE
T1 sequence (Q9Y243 whole entry, looked up): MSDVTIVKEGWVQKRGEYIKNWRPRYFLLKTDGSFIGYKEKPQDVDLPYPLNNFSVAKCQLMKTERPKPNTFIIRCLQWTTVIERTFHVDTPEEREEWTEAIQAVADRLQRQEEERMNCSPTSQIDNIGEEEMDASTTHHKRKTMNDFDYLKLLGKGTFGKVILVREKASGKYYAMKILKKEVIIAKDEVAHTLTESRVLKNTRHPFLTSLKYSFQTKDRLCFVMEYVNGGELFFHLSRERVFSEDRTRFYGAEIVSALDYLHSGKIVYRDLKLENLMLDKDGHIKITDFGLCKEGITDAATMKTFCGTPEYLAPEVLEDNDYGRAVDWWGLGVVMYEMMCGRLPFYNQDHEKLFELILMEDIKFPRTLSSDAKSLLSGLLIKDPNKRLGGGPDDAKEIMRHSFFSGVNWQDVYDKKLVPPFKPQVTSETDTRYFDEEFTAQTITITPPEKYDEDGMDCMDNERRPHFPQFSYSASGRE
Mitogen-activated protein kinase; ERK1/ERK2 (Homo sapiens), sequence (P27361 whole entry, looked up): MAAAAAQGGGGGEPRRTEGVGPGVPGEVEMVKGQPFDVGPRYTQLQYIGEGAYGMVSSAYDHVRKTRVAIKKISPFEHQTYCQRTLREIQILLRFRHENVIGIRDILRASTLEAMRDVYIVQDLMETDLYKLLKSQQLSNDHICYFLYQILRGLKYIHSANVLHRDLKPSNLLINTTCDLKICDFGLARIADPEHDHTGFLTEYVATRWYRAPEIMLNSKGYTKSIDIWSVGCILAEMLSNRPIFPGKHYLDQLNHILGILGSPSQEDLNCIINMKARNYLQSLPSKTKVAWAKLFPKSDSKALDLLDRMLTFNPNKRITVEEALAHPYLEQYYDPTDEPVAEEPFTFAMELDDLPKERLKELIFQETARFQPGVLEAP
Mitogen-activated protein kinase; ERK1/ERK2 (Homo sapiens), sequence (P28482 whole entry, looked up): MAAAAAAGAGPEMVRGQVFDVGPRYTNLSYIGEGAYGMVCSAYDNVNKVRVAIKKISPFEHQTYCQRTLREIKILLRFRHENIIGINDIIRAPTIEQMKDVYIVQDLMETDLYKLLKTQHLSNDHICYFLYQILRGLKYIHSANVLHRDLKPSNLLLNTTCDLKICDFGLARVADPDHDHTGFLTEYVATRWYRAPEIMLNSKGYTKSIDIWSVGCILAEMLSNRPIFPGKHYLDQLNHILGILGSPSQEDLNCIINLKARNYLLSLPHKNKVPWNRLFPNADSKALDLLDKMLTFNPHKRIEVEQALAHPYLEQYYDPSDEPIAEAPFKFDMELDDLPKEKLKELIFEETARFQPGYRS

## COc1cc(C(=O)c2nc3ccccc3c(=O)[nH]2)cc(OC)c1OC
[1]
  Activity: Dose-Dependent Effect
Bel-7402 [2]
  Activity: Active
[3]
  inhibition: Dose-Dependent Effect
[4]
  Activity: Non-Toxic
HepG2 [5]
  Activity: 35.65%
HepG2 [6]
  Activity: 35.18%
HepG2 [7]
  inhibition: Active
Bel-7402 [8]
  Activity: 32.43%
HepG2 [9]
  Activity: Active
HepG2 [10]
  Activity: 0.95%
HepG2 [11]
  Activity: 33.43%
[12]
  selectivity ratio: 4.9
HepG2 [13]
  Activity: 11.7%
HepG2 [14]
  Activity: 0.45%
HepG2 [15]
  Activity: Active
HepG2 [16]
  Activity: 80.65%
HepG2 [17]
  inhibition in vivo at 4 mg/kg: 19.1%
HepG2 [18]
  Activity: Active
U-251
  IC50: 5.48 µM
L02
  IC50: 6.01 µM
[19]
  inhibition: Dose-Dependent Effect
HepG2 [20]
  IC50: 1.22 µM
